Results gathered from unrelated publications.
Compare with care: the assays were run in different laboratories.
Target: Serine/threonine-protein kinase D3 (PRKD3, Homo sapiens, UniProt O94806)
Sequence (O94806 1-890, as in one of the studies): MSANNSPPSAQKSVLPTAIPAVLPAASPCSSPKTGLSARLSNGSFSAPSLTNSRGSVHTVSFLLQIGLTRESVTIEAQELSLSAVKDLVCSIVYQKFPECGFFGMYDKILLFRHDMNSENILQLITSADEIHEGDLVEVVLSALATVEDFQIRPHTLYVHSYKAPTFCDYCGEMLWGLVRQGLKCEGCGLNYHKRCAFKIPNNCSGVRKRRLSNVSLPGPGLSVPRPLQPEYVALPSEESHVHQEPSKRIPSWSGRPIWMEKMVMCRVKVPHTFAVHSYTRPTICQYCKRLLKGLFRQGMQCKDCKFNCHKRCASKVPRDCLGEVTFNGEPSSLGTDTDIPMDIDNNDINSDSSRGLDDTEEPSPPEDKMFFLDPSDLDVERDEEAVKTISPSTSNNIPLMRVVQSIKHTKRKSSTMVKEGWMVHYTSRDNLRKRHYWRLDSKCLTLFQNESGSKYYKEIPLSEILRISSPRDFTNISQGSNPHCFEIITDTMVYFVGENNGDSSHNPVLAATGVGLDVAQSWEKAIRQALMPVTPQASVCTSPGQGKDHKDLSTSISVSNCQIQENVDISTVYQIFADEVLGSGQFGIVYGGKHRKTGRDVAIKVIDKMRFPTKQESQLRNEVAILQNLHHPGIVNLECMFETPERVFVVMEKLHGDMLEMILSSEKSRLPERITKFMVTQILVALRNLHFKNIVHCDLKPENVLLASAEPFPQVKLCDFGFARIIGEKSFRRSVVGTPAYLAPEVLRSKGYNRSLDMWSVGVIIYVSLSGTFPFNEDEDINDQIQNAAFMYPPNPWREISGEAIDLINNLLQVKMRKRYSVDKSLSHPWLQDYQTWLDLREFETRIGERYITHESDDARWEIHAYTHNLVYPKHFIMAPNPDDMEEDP

Structure (SMILES) | effect on | method | concentration | remaining binding [%]
COc1ccc2cc(OCC3(C(=O)O)CN(C(=O)c4ccc(F)cc4)C3)ccc2c1 | cell-free assay | competition with immobilised ligand | 1 µM | 91
CN(C)c1nccc(-c2cnn3ncccc23)n1 | binding |  | 1 µM | 100
COc1ncc2cc3ccccc3nc2c1C#N | cell-free assay | competition with immobilised ligand | 5 µM | 100
O=C(c1ccc(Nc2ncc(Cl)c(-c3ccc(Cl)s3)n2)cc1)N1CCC(N2CCCC2)CC1 | binding | competition with immobilised ligand | 1 µM | 3.6
C[C@@H]1CN(c2cc(-c3n[nH]c4ccc(OC5(C)CC5)cc34)ncn2)C[C@H](C)O1 | cell-free assay | competition with immobilised ligand | 0.1 µM | 82
c1cncc(-c2cccc(Nc3nccc(NC4CCCCC4)n3)c2)c1 | binding | competition with immobilised ligand | 10 µM | 7.4
F[C@@H]1CCN(c2nccc(-c3cnn4ncccc34)n2)C1 | binding |  | 1 µM | 76
CNCc1ccccc1-c1csc([C@@H](C)Nc2nc(C)nc3cc(OC)c(OC)cc23)c1 | cell-free assay | competition with immobilised ligand | 1 µM | 92
COc1cnc(Nc2cccc(S(N)(=O)=O)c2)nc1N1CCN(c2ccccc2)CC1 | binding | competition with immobilised ligand | 1 µM | 96
C[C@@H](c1ccc(-n2cnc3c(N)ncnc32)cc1)N1CCc2nn(C)c(Cc3ccccc3)c2C1=O | binding | competition with immobilised ligand | 0.1 µM | 85
O=C(O)[C@@H]1[C@@H](Cn2nnc3ccccc3c2=O)CC[C@H]1C(=O)c1ccc(OCCC2CCOCC2)cc1 | cell-free assay | competition with immobilised ligand | 1 µM | 100
N[C@H]1CCN(c2nccc(-c3cnn4ncccc34)n2)C1 | binding |  | 1 µM | 91
O=C(c1ccc(Nc2nccc(-c3cc4ccccc4s3)n2)cc1)N1CCC(N2CCCC2)CC1 | binding | competition with immobilised ligand | 1 µM | 50
CN(C)c1nccc(-c2cnc3ncccn23)n1 | binding |  | 1 µM | 100
Cc1cc(NC(=O)c2cccc(S(F)(F)(F)(F)F)c2)cc(-n2ccn3nc(-c4cccnc4)cc23)c1 | cell-free assay | competition with immobilised ligand | 1 µM | 100
CNC(=O)[C@@H]1CC[C@@H](n2c(-c3ccc4cnccc4c3)nc3ccc(C(=O)NCc4cccc(C(N)=O)c4)cc32)C1 | binding | competition with immobilised ligand | 1 µM | 91
O=C(NCCCN1CCOCC1)c1ccc(Nc2nccc(-c3cc4ccccc4s3)n2)cc1 | binding | competition with immobilised ligand | 1 µM | 32
C[C@@H]1CCN(c2nccc(-c3cnn4ncccc34)n2)C1 | binding |  | 1 µM | 100
CNC(=O)c1ccc(Nc2ncc(C(F)(F)F)c(NCc3nccnc3N(C)S(C)(=O)=O)n2)cc1 | cell-free assay | competition with immobilised ligand | 0.1 µM | 100
Cc1cnn2ncc(-c3ccnc(N(C)C)n3)c2c1 | binding |  | 1 µM | 98
O=C(NCC1CCOCC1)c1n[nH]cc1NC(=O)c1c(F)cccc1F | binding | competition with immobilised ligand | 1 µM | 97
